Screens as filed in PubChem.
The list is not random: actives were taken first. Their share in the collection is about 0.79%.
bIAP activator = bovine intestinal alkaline phosphatase activators, primary screen, biochemical, bovine IAP, CDP-star luminescence | 200,000 compounds, 0.17% hits | activation factor at 20 µM | purified bovine IAP, 30 min; hits give high values; fold of DMSO-control signal, blank-subtracted | alkaline phosphatase, intestinal [Bos taurus];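 active = activation factor of 2 or more at 20 µM, a signal rise over negative controls twice the positive control's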
hIAP act = human IAP activators, primary screen, biochemical, luminescence, uHTS; Intestinal-type alkaline phosphatase (Homo sapiens), P09923; purified human IAP, CDP-Star luminescence, 30 min; hits give high values; 1 = vehicle-only enzyme, 0 = enzyme-free background; activation factor at 10 µM; 330,000 compounds, 0.16% hits; AID 2524, 2010;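 active = activation factor of the enzyme at least 2-fold when tested at 20 µM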
Target sequence (P09923 whole entry, looked up): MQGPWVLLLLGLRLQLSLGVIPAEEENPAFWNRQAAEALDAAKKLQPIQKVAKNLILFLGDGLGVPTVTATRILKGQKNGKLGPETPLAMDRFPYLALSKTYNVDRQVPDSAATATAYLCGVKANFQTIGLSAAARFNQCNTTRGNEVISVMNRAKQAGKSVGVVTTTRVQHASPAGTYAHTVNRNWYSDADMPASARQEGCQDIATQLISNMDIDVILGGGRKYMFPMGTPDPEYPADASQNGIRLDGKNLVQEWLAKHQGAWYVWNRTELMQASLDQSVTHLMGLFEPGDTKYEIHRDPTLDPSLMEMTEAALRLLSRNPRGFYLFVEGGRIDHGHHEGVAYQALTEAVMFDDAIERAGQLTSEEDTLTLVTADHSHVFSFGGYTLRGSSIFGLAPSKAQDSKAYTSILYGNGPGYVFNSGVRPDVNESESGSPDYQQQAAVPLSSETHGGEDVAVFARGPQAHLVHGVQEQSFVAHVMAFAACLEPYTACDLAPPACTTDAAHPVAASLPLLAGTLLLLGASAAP
bIAP inh = bovine intestinal alkaline phosphatase inhibitors, primary screen, selectivity assay for TNAP inhibitor project, biochemical, bovine IAP, CDP-star luminescence. alkaline phosphatase, intestinal [Bos taurus]. purified bovine IAP, 30 min. inhibition, % at 20 µM. 190,000 tested, under 10 active;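 active = over 50% inhibition of intestinal alkaline phosphatase at 20 µM in the single-dose screen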
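Assay system – bovine IAP enzyme · Quantity – bovine IAP at 1/65,000,000 final dilution · Detection – CDP-star luminescence signal · Times – 30 min reaction at room temperature · Also added – CDP-star substrate at 30 µM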
hIAP inh = human IAP inhibitors, primary screen, biochemical, luminescence, uHTS; 330,000 compounds, 0.12% hits; AID 2544, 2010; purified IAP, CDP-Star luminescence, 30 min; inhibition, % at 10 µM;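 active = inhibition reaching a set limit with compound at 10 µM in the primary screen, cut at about 35% in these data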;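 also: plate controls were DMSO wells with enzyme for no effect and no-enzyme buffer wells for full effect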
mIAP act = activators of mouse IAP, primary screen, biochemical, luminescence, uHTS; activation factor at 10 µM; 330,000 compounds, 0.24% hits; intestinal alkaline phosphatase [Mus musculus]; muIAP, CDP-Star luminescence, 30 min; hits give high values; 1 = vehicle-only enzyme signal, 0 = enzyme-free wells;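 active = activation factor of at least 2 at 20 µM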
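Assay system: mouse IAP enzyme; reagent: chemiluminescent substrate CDP-Star; dosing: test compounds delivered from DMSO solution; schedule: 30 min at room temperature; measured by: luminescence from enzymatic CDP-Star hydrolysis; controls: DMSO-only wells and no-enzyme negative control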
mIAP block = inhibitors of mouse IAP, primary screen, biochemical, luminescence, uHTS. purified mouse IAP, CDP-Star luminescence, 30 min. inhibition, % at 10 µM. 330,000 compounds, 0.2% hits;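 active = inhibition of at least 40% at 10 µM in the primary screen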;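 also: plate controls were DMSO with enzyme for no effect and no enzyme wells for full effect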
Numbers without * were called inactive.

Screening CC1=C(C#N)C(=O)N(C2CCS(=O)(=O)C2)C(=O)/C1=C\c1ccco1 (stereo not given) returned hIAP act 1.08, hIAP inh -8.3, mIAP act 0.532 and mIAP block 46.8*.
O=S(=O)(c1ccc(Br)cc1)c1nc(-c2ccccc2)oc1NCCN1CCOCC1 was read as hIAP act 0.98, hIAP inh 2.0, mIAP act 0.966 and mIAP block 3.4.
C#CCOCCOCCOCCNc1nc(N2CCN(C(=O)[C@H](Cc3cc4ccccc4[nH]3)n3cc([C@@H](N)C(C)CC)nn3)CC2)nc(N2CCN(C(=O)[C@H](Cc3cc4ccccc4[nH]3)n3cc([C@@H](N)CC(C)C)nn3)CC2)n1 (stereo not given in full) was read as bIAP activator 5.4*, hIAP act 0.869, bIAP inh -441.6, hIAP inh 13.1, mIAP act 1.44 and mIAP block -43.9.
`CCOc1ccc(S(=O)(=O)N2CCCCC2)cc1NC(=O)C1CSC2(C)CCC(=O)N12` (stereo not given) gave hIAP act 1.18, hIAP inh -17.6, mIAP act 1.01 and mIAP block -0.7.
For CNC[C@H]1Oc2ccc(NC(=O)Nc3ccc4c(c3)OCO4)cc2C(=O)N([C@H](C)CO)C[C@@H]1C the results were hIAP act 1.04, hIAP inh -3.8, mIAP act 2.16* and mIAP block -116.4.
`CCOc1ccc(CCNC(=O)c2ccc3c(c2)NC(=O)C2CCCN32)cc1OCC` (stereo not given) gave hIAP act 0.921, hIAP inh 7.9, mIAP act 2.03* and mIAP block -102.6.
Screening CCOc1ccccc1N(C)C(=O)CCS(=O)(=O)c1ccc2c(c1)NC(=O)CO2 returned hIAP act 0.919, hIAP inh 8.1, mIAP act 1.1 and mIAP block -10.1.
Screening CC1CCCN(C(C(=O)Nc2ccc3c(c2)OCO3)c2ccccc2)C1 (stereo not given) returned bIAP activator 2.1*, hIAP act 0.761, bIAP inh -113.4, hIAP inh 23.9, mIAP act 1.31 and mIAP block -31.5.
`COc1ccc(NC(=O)c2ccc3c(=O)n(Cc4ccco4)c(=S)[nH]c3c2)c(OC)c1` gave bIAP activator 1.1, hIAP act 1.13, bIAP inh -12.5, hIAP inh -13.4, mIAP act 0.551 and mIAP block 44.9*.
For C[C@@H](NC(=O)c1nc[nH]c1C(=O)N[C@H](C)c1ccccc1)c1ccccc1 the results were hIAP act 1.2, hIAP inh -20.1, mIAP act 0.976 and mIAP block 2.4.
`O=C(Nc1ccc(Cl)cc1)Nc1ccc(-c2cnco2)cc1` gave hIAP act 0.942, hIAP inh 5.8, mIAP act 2.05* and mIAP block -104.8.
For Cc1cc(C)cc(SCc2noc(C(=O)NCC3CCCO3)c2C(=O)O)c1 (stereo not given) the results were bIAP activator 0.9, hIAP act 1.05, bIAP inh 6.4, hIAP inh -5.2, mIAP act 1.02 and mIAP block -2.1.
Screening Cc1cccc(N2CC(C)Cn3c2nc2c3c(=O)[nH]c(=O)n2C)c1 (stereo not given) returned hIAP act 1.18, hIAP inh -17.7, mIAP act 0.925 and mIAP block 7.5.
`O=C(CSc1nnc(CCc2nc3ccccc3[nH]2)n1-c1ccccc1)NCc1ccco1` gave bIAP activator 2.5*, hIAP act 0.895, bIAP inh -151.3, hIAP inh 10.5, mIAP act 1.07 and mIAP block -6.6.
Screening O=C(Nc1ccccc1)Nc1ccc(Cl)c(S(=O)(=O)N2CCOCC2)c1 returned bIAP activator 1, hIAP act 1.05, bIAP inh 2.2, hIAP inh -5.4, mIAP act 2.82* and mIAP block -182.4.
For CC(=O)c1ccc(S(=O)(=O)Oc2ccc(C(=O)O)cc2Cl)cc1 the results were hIAP act 1.12, hIAP inh -12.4, mIAP act 1.04 and mIAP block -3.6.
`COc1ccc(Cn2c(C)c(C)c(C#N)c2NC(=O)Nc2cccc(C)c2)cc1` gave bIAP activator 1.1, hIAP act 1.04, bIAP inh -9.0, hIAP inh -4.2, mIAP act 2.18* and mIAP block -118.2.
For CC(=O)OCCCNc1cc(SCc2ccco2)c2nonc2c1[N+](=O)[O-] the results were bIAP activator 0.9, hIAP act 1.04, bIAP inh 14.9, hIAP inh -3.9, mIAP act 0.501 and mIAP block 49.9*.
For N#CCc1ccc(OC(=O)c2cnccc2C(F)(F)F)cc1 the results were hIAP act 1.02, hIAP inh -1.7, mIAP act 0.98 and mIAP block 2.0.
O=C(CNc1cccc2ccccc12)N/N=C/c1ccc(C(=O)O)cc1 was read as bIAP activator 0.9, hIAP act 0.898, bIAP inh 13.0, hIAP inh 10.2, mIAP act 0.804 and mIAP block 19.6.
`Cc1cc(C)cc(NC(=O)Nc2ccc(N3CCCCC3)cc2)c1` gave hIAP act 1.18, hIAP inh -17.8, mIAP act 2* and mIAP block -100.4.
`COc1ccc(C2CC(c3ccccc3Br)=NN2c2ccc(S(N)(=O)=O)cc2)cc1` (stereo not given) gave mIAP act 1.17 and mIAP block -17.2.
For CS(=O)(=O)N(CC(=O)N1CCN(Cc2ccccc2)CC1)c1cccc(Cl)c1 the results were hIAP act 1.17, hIAP inh -16.7, mIAP act 1.04 and mIAP block -4.0.
Screening O=C(C1=C(O)C(=O)N(CC2CCCO2)C1c1cccc(Cl)c1)c1ccco1 (stereo not given) returned hIAP act 1.06, hIAP inh -6.3, mIAP act 1.01 and mIAP block -1.3.
`Cc1c(Cl)cccc1NC(=O)NC1CCCCC1` gave bIAP activator 0.6, hIAP act 0.914, bIAP inh 39.0, hIAP inh 8.6, mIAP act 1.14 and mIAP block -13.5.
Screening CSc1ccc(CN2CCN(C(C)C)C(CCO)C2)cc1 (stereo not given) returned bIAP activator 0.9, hIAP act 0.951, bIAP inh 5.8, hIAP inh 4.9, mIAP act 0.931 and mIAP block 6.9.
